Tested on: HEK-293T
Assay: Multiplex assay against HEK293T
Type: toxicity, cell-based
Conditions: human
Summary of the method: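 Live cells were stained at seeding with Hoechst33342, BioTracker Green Microtubule Cytoskeleton Dye, MitoTracker Red and Annexin V Alexa Fluor 680. Following compound addition, they were imaged on a CQ1 microscope at 37°C and 5% CO2 and gated by CellPathfinder machine learning into Hoechst high-intensity objects or normal cells, with normal cells split into healthy, pyknosed or fragmented nuclei and pyknosed cells into mitotic or apoptotic. Tubulin, mitochondrial-mass and membrane-permeability phenotypes are per cents of healthy-nucleus cells.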

[1] = 12 h, 1 µM, compound concentration 1 uM, replicate 1
[2] = 12 h, 1 µM, compound concentration 1 uM, replicate 2
[3] = 12 h, 10 µM, compound concentration 10 uM, replicate 1
[4] = 12 h, 10 µM, compound concentration 10 uM, replicate 2
[5] = 24 h, 1 µM, compound concentration 1 uM, replicate 1
[6] = 24 h, 1 µM, compound concentration 1 uM, replicate 2
[7] = 24 h, 10 µM, compound concentration 10 uM, replicate 1
[8] = 24 h, 10 µM, compound concentration 10 uM, replicate 2
[9] = 48 h, 1 µM, compound concentration 1 uM, replicate 1
[10] = 48 h, 1 µM, compound concentration 1 uM, replicate 2
[11] = 48 h, 10 µM, compound concentration 10 uM, replicate 1
[12] = 48 h, 10 µM, compound concentration 10 uM, replicate 2

How did the “Population Apoptotic (%)” value [1] turn out when `O=c1nc2[nH]c3ccccc3nc-2c(=O)[nH]1` [ALLOXAZINE] was run?
The value was 27%.

And the “Population Fragmented Nuclei (%)” value [1]?
Its value is 8%.

And the “Population Healthy Nuclei (%)” value [1]?
The value was 77%.

And the “Population Hoechst High Intensity Objects (%)” value [1]?
Its value is 8%.

What about the “Population Membrane Permeable-Phenotype (%)” value [1] of the same molecule?
The value was 0%.

And the “Population Mitochondria Different-Phenotype (%)” value [1]?
The value was 44%.

And the “Population Mitotic Cells (%)” value [1]?
The value was 72%.

What about the “Population Normal (%)” value [1] of the same molecule?
Its value is 91%.

What about the “Population Pyknosed Nuclei (%)” value [1] of the same molecule?
Its value is 13%.

And the “Population Tubulin-Different-Phenotype (%)” value [1]?
The value was 33%.

What about the “Total Cell Count” value [1] of the same molecule?
The value was 377.

And the “Population Apoptotic (%)” value [2]?
The value was 44%.

And the “Population Fragmented Nuclei (%)” value [2]?
Its value is 4%.

And the “Population Healthy Nuclei (%)” value [2]?
The value was 79%.

What about the “Population Hoechst High Intensity Objects (%)” value [2] of the same molecule?
The value was 7%.

What about the “Population Mitochondria Different-Phenotype (%)” value [2] of the same molecule?
The value was 66%.

What about the “Population Mitotic Cells (%)” value [2] of the same molecule?
The value was 55%.

What about the “Population Normal (%)” value [2] of the same molecule?
Its value is 92%.

And the “Population Pyknosed Nuclei (%)” value [2]?
Its value is 15%.

And the “Population Tubulin-Different-Phenotype (%)” value [2]?
The value was 25%.

What about the “Total Cell Count” value [2] of the same molecule?
The value was 345.

What about the “Population Apoptotic (%)” value [3] of the same molecule?
Its value is 40%.

And the “Population Fragmented Nuclei (%)” value [3]?
The value was 10%.

What about the “Population Healthy Nuclei (%)” value [3] of the same molecule?
The value was 71%.

What about the “Population Hoechst High Intensity Objects (%)” value [3] of the same molecule?
The value was 5%.

And the “Population Membrane Permeable-Phenotype (%)” value [3]?
The value was 0%.

And the “Population Mitochondria Different-Phenotype (%)” value [3]?
Its value is 53%.

And the “Population Mitotic Cells (%)” value [3]?
Its value is 59%.

And the “Population Normal (%)” value [3]?
The value was 94%.

And the “Population Pyknosed Nuclei (%)” value [3]?
The value was 18%.

And the “Population Tubulin-Different-Phenotype (%)” value [3]?
The value was 31%.

What about the “Total Cell Count” value [3] of the same molecule?
Its value is 362.

What about the “Population Apoptotic (%)” value [4] of the same molecule?
Its value is 60%.

And the “Population Fragmented Nuclei (%)” value [4]?
The value was 8%.

And the “Population Healthy Nuclei (%)” value [4]?
Its value is 70%.

What about the “Population Hoechst High Intensity Objects (%)” value [4] of the same molecule?
The value was 15%.

What about the “Population Mitochondria Different-Phenotype (%)” value [4] of the same molecule?
Its value is 67%.

What about the “Population Mitotic Cells (%)” value [4] of the same molecule?
The value was 40%.

What about the “Population Normal (%)” value [4] of the same molecule?
Its value is 84%.

What about the “Population Pyknosed Nuclei (%)” value [4] of the same molecule?
The value was 20%.

What about the “Population Tubulin-Different-Phenotype (%)” value [4] of the same molecule?
Its value is 20%.

What about the “Total Cell Count” value [4] of the same molecule?
Its value is 323.

And the “Population Apoptotic (%)” value [5]?
Its value is 22%.

What about the “Population Fragmented Nuclei (%)” value [5] of the same molecule?
The value was 10%.

What about the “Population Healthy Nuclei (%)” value [5] of the same molecule?
Its value is 76%.

And the “Population Hoechst High Intensity Objects (%)” value [5]?
The value was 4%.

And the “Population Membrane Permeable-Phenotype (%)” value [5]?
The value was 0%.

What about the “Population Mitochondria Different-Phenotype (%)” value [5] of the same molecule?
The value was 24%.

And the “Population Mitotic Cells (%)” value [5]?
The value was 77%.

And the “Population Normal (%)” value [5]?
The value was 95%.

What about the “Population Pyknosed Nuclei (%)” value [5] of the same molecule?
The value was 12%.

And the “Population Tubulin-Different-Phenotype (%)” value [5]?
The value was 19%.

What about the “Total Cell Count” value [5] of the same molecule?
Its value is 504.

And the “Population Apoptotic (%)” value [6]?
Its value is 33%.

And the “Population Fragmented Nuclei (%)” value [6]?
Its value is 7%.

And the “Population Healthy Nuclei (%)” value [6]?
Its value is 83%.

And the “Population Hoechst High Intensity Objects (%)” value [6]?
Its value is 7%.

And the “Population Mitochondria Different-Phenotype (%)” value [6]?
Its value is 41%.

What about the “Population Mitotic Cells (%)” value [6] of the same molecule?
The value was 66%.

What about the “Population Normal (%)” value [6] of the same molecule?
Its value is 92%.

What about the “Population Pyknosed Nuclei (%)” value [6] of the same molecule?
The value was 8%.

What about the “Population Tubulin-Different-Phenotype (%)” value [6] of the same molecule?
The value was 12%.

And the “Total Cell Count” value [6]?
Its value is 391.

What about the “Population Apoptotic (%)” value [7] of the same molecule?
Its value is 27%.

What about the “Population Fragmented Nuclei (%)” value [7] of the same molecule?
The value was 9%.

What about the “Population Healthy Nuclei (%)” value [7] of the same molecule?
The value was 77%.

And the “Population Hoechst High Intensity Objects (%)” value [7]?
The value was 6%.

What about the “Population Membrane Permeable-Phenotype (%)” value [7] of the same molecule?
Its value is 0%.

And the “Population Mitochondria Different-Phenotype (%)” value [7]?
Its value is 34%.

And the “Population Mitotic Cells (%)” value [7]?
The value was 72%.

And the “Population Normal (%)” value [7]?
The value was 93%.

And the “Population Pyknosed Nuclei (%)” value [7]?
The value was 12%.

And the “Population Tubulin-Different-Phenotype (%)” value [7]?
Its value is 21%.

What about the “Total Cell Count” value [7] of the same molecule?
Its value is 491.

What about the “Population Apoptotic (%)” value [8] of the same molecule?
The value was 50%.

What about the “Population Healthy Nuclei (%)” value [8] of the same molecule?
The value was 72%.

What about the “Population Hoechst High Intensity Objects (%)” value [8] of the same molecule?
The value was 15%.

And the “Population Mitochondria Different-Phenotype (%)” value [8]?
Its value is 48%.

And the “Population Mitotic Cells (%)” value [8]?
The value was 50%.

And the “Population Normal (%)” value [8]?
The value was 84%.

What about the “Population Pyknosed Nuclei (%)” value [8] of the same molecule?
Its value is 17%.

And the “Population Tubulin-Different-Phenotype (%)” value [8]?
Its value is 16%.

What about the “Total Cell Count” value [8] of the same molecule?
Its value is 371.

What about the “Population Apoptotic (%)” value [9] of the same molecule?
Its value is 32%.

What about the “Population Fragmented Nuclei (%)” value [9] of the same molecule?
The value was 14%.

What about the “Population Healthy Nuclei (%)” value [9] of the same molecule?
The value was 77%.

What about the “Population Hoechst High Intensity Objects (%)” value [9] of the same molecule?
Its value is 3%.

What about the “Population Membrane Permeable-Phenotype (%)” value [9] of the same molecule?
The value was 1%.

And the “Population Mitochondria Different-Phenotype (%)” value [9]?
The value was 18%.

What about the “Population Mitotic Cells (%)” value [9] of the same molecule?
Its value is 67%.

What about the “Population Normal (%)” value [9] of the same molecule?
Its value is 96%.

What about the “Population Pyknosed Nuclei (%)” value [9] of the same molecule?
The value was 8%.

And the “Population Tubulin-Different-Phenotype (%)” value [9]?
Its value is 13%.

What about the “Total Cell Count” value [9] of the same molecule?
Its value is 773.

What about the “Population Apoptotic (%)” value [10] of the same molecule?
Its value is 27%.

What about the “Population Fragmented Nuclei (%)” value [10] of the same molecule?
Its value is 11%.

And the “Population Healthy Nuclei (%)” value [10]?
The value was 82%.

What about the “Population Hoechst High Intensity Objects (%)” value [10] of the same molecule?
The value was 4%.

And the “Population Membrane Permeable-Phenotype (%)” value [10]?
The value was 0%.

What about the “Population Mitochondria Different-Phenotype (%)” value [10] of the same molecule?
Its value is 26%.

And the “Population Mitotic Cells (%)” value [10]?
Its value is 72%.

And the “Population Normal (%)” value [10]?
Its value is 95%.

And the “Population Pyknosed Nuclei (%)” value [10]?
The value was 6%.

And the “Population Tubulin-Different-Phenotype (%)” value [10]?
Its value is 12%.

And the “Total Cell Count” value [10]?
Its value is 636.

What about the “Population Apoptotic (%)” value [11] of the same molecule?
Its value is 29%.

And the “Population Fragmented Nuclei (%)” value [11]?
Its value is 15%.

And the “Population Healthy Nuclei (%)” value [11]?
Its value is 76%.

What about the “Population Hoechst High Intensity Objects (%)” value [11] of the same molecule?
Its value is 3%.

What about the “Population Membrane Permeable-Phenotype (%)” value [11] of the same molecule?
The value was 0%.

What about the “Population Mitochondria Different-Phenotype (%)” value [11] of the same molecule?
Its value is 17%.

And the “Population Mitotic Cells (%)” value [11]?
Its value is 70%.

What about the “Population Normal (%)” value [11] of the same molecule?
Its value is 96%.

What about the “Population Pyknosed Nuclei (%)” value [11] of the same molecule?
The value was 7%.

What about the “Population Tubulin-Different-Phenotype (%)” value [11] of the same molecule?
Its value is 11%.

What about the “Total Cell Count” value [11] of the same molecule?
The value was 700.

And the “Population Apoptotic (%)” value [12]?
Its value is 48%.

What about the “Population Fragmented Nuclei (%)” value [12] of the same molecule?
The value was 14%.

And the “Population Healthy Nuclei (%)” value [12]?
Its value is 78%.

And the “Population Hoechst High Intensity Objects (%)” value [12]?
The value was 4%.

What about the “Population Mitochondria Different-Phenotype (%)” value [12] of the same molecule?
Its value is 28%.

And the “Population Mitotic Cells (%)” value [12]?
The value was 51%.

What about the “Population Normal (%)” value [12] of the same molecule?
Its value is 95%.

And the “Population Pyknosed Nuclei (%)” value [12]?
The value was 6%.

And the “Population Tubulin-Different-Phenotype (%)” value [12]?
Its value is 14%.

What about the “Total Cell Count” value [12] of the same molecule?
The value was 531.

— ChEMBL document CHEMBL5058577, “EUbOPEN Chemogenomics Library 2 (Multiplex)” (2022)
